Bioassay records: PubChem BioAssay, Broad Institute
DENV2 CPE rescue = DENV2-induced cell death inhibition; AID 651640; DENV2-infected cells, cytopathic effect rescue, plate reader; CPE inhibition, % at 9.99 µM; hit rate 1.7% among 350,000; in the data active = CPE inhibition above about 20%, passing the limit was not always enough; inconclusive = no clear call, values can overlap the other calls; tested in BHK-21 cells;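 also: 0% = median of neutral control wells and 100% = median of positive control wells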
E-sel inducer = E-selectin induction on HUVECs; hit rate 0.37% among 260,000; activation, % at 7.58 µM; HUVEC E-selectin immunofluorescence imaging; normalized: neutral wells 0, TNF-alpha wells 100; P16581;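 active = mean E-selectin-positive cell signal at least 10% of the positive control, reached in at least 60% of replicates, without over 20% cell loss; inconclusive = no rule given, readout overlaps actives, possibly toxicity-flagged; inactive = the rest, including those meeting only one limit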
Target sequence (P16581 whole entry, looked up): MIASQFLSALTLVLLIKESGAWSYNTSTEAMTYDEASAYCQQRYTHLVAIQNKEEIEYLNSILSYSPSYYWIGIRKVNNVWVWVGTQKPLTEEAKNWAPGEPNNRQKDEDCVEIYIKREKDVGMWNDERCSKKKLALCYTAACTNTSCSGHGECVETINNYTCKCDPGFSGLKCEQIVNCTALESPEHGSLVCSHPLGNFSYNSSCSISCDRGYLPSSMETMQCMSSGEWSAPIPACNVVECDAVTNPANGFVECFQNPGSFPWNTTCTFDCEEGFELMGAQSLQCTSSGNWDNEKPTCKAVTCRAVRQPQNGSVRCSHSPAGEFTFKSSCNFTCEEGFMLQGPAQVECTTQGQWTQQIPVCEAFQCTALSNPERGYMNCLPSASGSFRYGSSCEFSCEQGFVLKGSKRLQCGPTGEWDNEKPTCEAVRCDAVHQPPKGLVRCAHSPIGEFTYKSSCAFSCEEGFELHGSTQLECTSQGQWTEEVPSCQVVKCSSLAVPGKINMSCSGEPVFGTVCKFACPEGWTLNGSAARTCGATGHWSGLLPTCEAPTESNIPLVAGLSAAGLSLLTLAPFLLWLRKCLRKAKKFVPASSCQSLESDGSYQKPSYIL
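System: HUVEC, human umbilical vein endothelial cells; quantity: 3,000 cells/well; buffer or medium: EGM-2 medium, gelatin-coated wells; dosing: single-point compound dose; detection: immunofluorescence imaging; evaluation: % PE-positive cells; benchmarks: TNF-alpha, DMSO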
Statin myotox sup = protects C2C12 myotubes from simvastatin toxicity. ATP luminescence, 48 h; scaled: DMSO 0, geranylgeraniol control 100. rescue of ATP level, % at 7.49 µM. hit rate 0.78% among 330,000;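 active = mean ATP rescue above about 67%, or every replicate alone reaching that limit, limit read from the data, passing the limit was not always enough; inconclusive = no clear call, values can overlap the other calls; inactive = mean under the limit and some replicate under it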;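 also: myotubes were challenged with 10 µM simvastatin during compound exposure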
* marks the source's active call; other numbers are inactive results; ? = inconclusive; . = not tested or not shown. An excerpt weighted towards active compounds, which were near 2.2% of everything screened.

SMILES | DENV2 CPE rescue | E-sel inducer | Statin myotox sup
Cc1cccc(-c2ccc(C3[C@@H]4CN(Cc5cccc(F)c5)C[C@H]3N4)cc2)c1 (some centres undefined) | -14.9 | -0.1 | .
CCC(=O)N1C[C@@H]2[C@H](c3ccccc31)[C@H](CO)N2Cc1ccc(F)cc1 | 1.3 | 0.0 | -1.7
CCN1C(=O)/C(=C2\C=Cc3cc(C)ccc3N2CC)OC1=S | . | . | 2.0
COC(=O)c1ccc(CN2CC(=O)N3[C@H](CO)[C@H](c4ccc(-c5cccnc5)cc4)[C@@H]3C2)cc1 | 13.2 | -0.2 | .
C[C@@H]1CN([C@@H](C)CO)C(=O)c2cc(C#Cc3ccccc3F)cnc2O[C@H]1CN(C)C(=O)C1CCC1 | 2.2 | -0.1 | .
CCS(=O)(=O)Nc1ccc2c(c1)C(=O)N(C)[C@H]1CC[C@H](CC(=O)Nc3ccccc3)O[C@H]1CO2 | 3.6 | -0.1 | 8.1
C[C@@H]1CN([C@H](C)CO)C(=O)c2cccc(NC(=O)Nc3ccc4c(c3)OCO4)c2O[C@H]1CN(C)Cc1ccc(-c2ccccc2)cc1 | -2.7 | 20.0 | .
Cc1ccccc1-c1ccc([C@H]2[C@@H](CO)N3CCCCN(C(=O)Nc4cccc(F)c4)C[C@@H]23)cc1 | -11.5 | -0.7 | 15.1
CO[C@@H]1CC[C@@H]2CCN(C)C(=O)[C@H](C)CN(C)C(=O)c3cccc(C#N)c3OC[C@H]1O2 | -2.5 | -0.1 | -3.9
C[C@@H]1CN([C@@H](C)CO)S(=O)(=O)c2ccc(C#Cc3ccccc3)cc2O[C@H]1CN(C)S(=O)(=O)c1cn(C)cn1 | -17.8 | 0.0 | 0.1
O=C(C[C@H]1CC[C@H]2[C@@H](COC[C@@H](O)CN2Cc2ccccc2)O1)NCCc1ccccc1 | -5.4 | 0.0 | -0.4
C/C=C/[C@@H](CC(=O)N1Cc2ccccc2C[C@H]1CO)[Si](C)(C)c1ccc(OC)cc1 | 39.4* | . | .
COc1ccc(-c2noc(-c3ccccc3C(=O)Nc3cccnc3)n2)cc1 | . | . | 102.8*
CC(C)c1cn(CC[C@@H]2CC[C@H](NC(=O)C3CCOCC3)[C@@H](CO)O2)nn1 | 71.4* | 0.1 | .
COc1ccc(NC(=O)N(C)C[C@@H]2OCCCC[C@@H](C)Oc3ccc(NC(=O)c4ccncc4)cc3C(=O)N([C@@H](C)CO)C[C@H]2C)cc1 | 41.1* | 0.1 | .
COC(=O)C[C@@H]1CC[C@@H]2[C@H](COc3ccc(NC(=O)c4ccc(OC)cc4)cc3C(=O)N2C)O1 | -2.6 | -0.1 | 14.1
Cc1ccc(S(=O)(=O)Nc2ccc3c(c2)C(=O)N([C@H](C)CO)C[C@H](C)[C@H](CN(C)S(=O)(=O)c2ccccc2)OCCCC[C@H](C)O3)cc1 | 5.5 | 0.0 | .
C[C@@H]1CN([C@@H](C)CO)C(=O)c2cc(NC(=O)CCCCCC(=O)Nc3ccccc3N)ccc2O[C@H]1CN(C)Cc1ccc2c(c1)OCO2 | 4.5 | . | .
N#C/C(C(=O)NCc1ccco1)=C1/SC(Cc2ccc(F)cc2)C(=O)N1c1ccccc1 (centres undefined) | . | . | 87.2*
O=C(NCC1CC1)[C@@H]1[C@@H](CO)[C@@H]2Cn3c(ccc(C4=CCCC4)c3=O)[C@@H]2N1Cc1ccccc1F | 5.3 | -0.5 | 26.8
C[C@H](CO)N1C[C@H](C)[C@H](CN(C)Cc2ccccn2)Oc2ncc(C3=CCCC3)cc2C1=O | -4.6 | -0.1 | 7.5
CN(C)c1ccc(C=Nc2ccc(N(C)C)cc2)cc1 | . | . | 21.7
Cc1ccc(Cl)cc1N1CCN(C(=O)c2ccc(CN3CCOCC3)cc2)CC1 | -2.3 | . | 0.2
O=c1ccn(C2CC(O)C(COC(c3ccccc3)(c3ccccc3)c3ccccc3)O2)c(=O)[nH]1 (centres undefined) | 47.5* | . | .
COc1ccc(NC(=O)N(C)C[C@@H]2Oc3ccc(NS(=O)(=O)c4c(C)noc4C)cc3C(=O)N([C@@H](C)CO)C[C@@H]2C)cc1 | 26.9* | 25.5 | -7.6
SMILES | DENV2 CPE rescue | E-sel inducer | Statin myotox sup
CC[C@]12c3[nH]c4cc(CCC(=O)N(C)C)ccc4c3CCN1C(=O)[C@@H](CC(=O)NCCC1=CCCCC1)C[C@@H]2C(=O)N1CCN(C(=O)C2CC2)CC1 | 11.6 | -0.7 | 2.0
C[C@@H]1CCCCO[C@@H](CN(C)Cc2ccc(Cl)c(Cl)c2)[C@@H](C)CN([C@H](C)CO)C(=O)c2cc(NS(=O)(=O)c3cn(C)cn3)ccc2O1 | -10.4 | 0.0 | .
CCCCCC(=O)N1C[C@@H](n2cc(C3CC3)nn2)[C@H](O)C[C@@H]1c1ccccc1 | 24.8* | . | -13.9
C[C@@H]1CCCCO[C@@H](CN(C)C(=O)Nc2ccc(C(F)(F)F)cc2)[C@@H](C)CN([C@H](C)CO)C(=O)c2cc(NC(=O)c3ccncc3)ccc2O1 | 27.7* | 0.5 | .
CCn1c2ccccc2c2nnc(SCC(N)=O)nc21 | . | . | 20.2
Cc1ccc2ccc(C(Nc3ccccc3)c3ccccc3)c(O)c2n1 (centres undefined) | 35.4* | -0.2 | .
Cc1cc(C)cc(NC(=O)CSc2nc(N)c(NC(=O)c3ccc(Br)o3)c(=O)[nH]2)c1 | -8.6 | -0.3 | 0.9
C[C@@H]1CN([C@@H](C)CO)C(=O)c2cc(NC(=O)c3ccncc3)ccc2O[C@@H](C)CCCCO[C@H]1CN(C)Cc1ccc(C(F)(F)F)cc1 | -5.8 | -0.1 | 115.7*
COc1cccc(S(=O)(=O)N2C[C@@H](O)COC[C@@H]3O[C@H](CC(=O)N4CCOCC4)CC[C@H]32)c1 | 15.1 | 0.0 | 9.5
C[C@@H]1CCCCO[C@H](CN(C)CC2CC2)[C@H](C)CN([C@H](C)CO)C(=O)c2cc(NS(=O)(=O)c3ccc(F)cc3)ccc2O1 | 29.1* | 0.7 | .
Cn1cnc(CCNC(=O)C[C@@H]2CC[C@@H]3[C@H](COC[C@H](O)CN3C(=O)C3CCCC3)O2)c1 | -3.8 | 0.0 | -2.4
CCC(=O)N(C)C[C@@H]1Oc2ncc(-c3ccc(C)cc3)cc2C(=O)N([C@@H](C)CO)C[C@H]1C | 22.2* | -0.3 | 1.5
O=C(c1cccc(F)c1)N1C[C@@H]2[C@H](c3ccccc31)[C@@H](CO)N2C(=O)C1CC1 | 55.4* | -0.1 | 4.8
O=S(=O)(c1ccc(NC(=S)N2CCCCC2)cc1)N1CCCCC1 | -3.5 | -0.5 | .
CN1CCN(NC(=S)Nc2ccc(Oc3ccccc3)cc2)CC1 | 1.9 | 223.1* | .
COCC(=O)Nc1ccc2c(c1)C(=O)N(C)[C@H]1CC[C@@H](CC(=O)NCC3CCCCC3)O[C@@H]1CO2 | ? | 0.0 | 2.6
C[C@@H]1CN([C@H](C)CO)C(=O)c2cc(NC(=O)Nc3ccc(C(F)(F)F)cc3)ccc2O[C@H]1CN(C)S(=O)(=O)c1ccccc1 | 33.1* | -1.5 | -22.7
C[C@@H]1CN([C@@H](C)CO)C(=O)c2cccc(NS(=O)(=O)c3ccccc3)c2O[C@H]1CN(C)C(=O)Nc1ccccc1 | 13.3 | . | 3.0
CC(C)NC(=O)N(C)C[C@H]1Oc2c(NC(=O)c3cnccn3)cccc2C(=O)N([C@H](C)CO)C[C@H]1C | -8.0 | 23.6 | -8.0
CCN(C[C@@H]1[C@@H](c2ccccc2)[C@H](CO)N1CC1CC1)C(C)=O | -9.2 | 0.0 | -10.3
C[C@@H]1CCCCO[C@@H](CN(C)Cc2ccc3c(c2)OCO3)[C@H](C)CN([C@H](C)CO)C(=O)c2cc(NC(=O)NC3CCCCC3)ccc2O1 | ? | -0.2 | .
COc1ccc(NC(=O)N(C)C[C@@H]2Oc3ccc(NC(=O)CCN4CCOCC4)cc3CC(=O)N([C@H](C)CO)C[C@@H]2C)cc1 | -6.7 | . | 0.8
CCCN1[C@@H]2c3ccc(-c4ccncc4)c(=O)n3C[C@H]1[C@H](CO)[C@H]2C(=O)N1CCCCC1 | 19.8 | -0.2 | -8.2
COCCNC(=O)[C@@H]1[C@@H](CO)[C@@H]2Cn3c(ccc(C4=CCCCC4)c3=O)[C@H]1N2C(=O)C1CC1 | -0.4 | 1.9 | 11.9
